# CHRM4 agonist – CHRM4 agonism in calcium assay; CHO-K1 hM4/Gqi5, Fluo-8 calcium fluorescence; vehicle 0%, full acetylcholine response 100%; activation, % at 3 µM; 360,000 compounds, 0.14% hits; P08173;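 active = activation above the run mean over all test wells plus 3 SD, cut at about 32% in these data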;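 note: peak over basal fluorescence ratio per well then scaled between controls; 0% = DMSO wells and 100% = acetylcholine at EC100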
# M5 PAM – CHRM5 positive allosteric modulation; P08912; CHO-K1 hM5, Fluo-8 calcium, ACh EC20 PAM; 0% = ACh EC20, 100% = ACh EC100; activation, % at 3 µM; 360,000 compounds, 0.3% hits; AID 624038;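 active = activation above the run cutoff, the mean activation of all test compounds plus 3 SD, cut at about 18% in these data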
# Target sequence (P08912 whole entry, looked up): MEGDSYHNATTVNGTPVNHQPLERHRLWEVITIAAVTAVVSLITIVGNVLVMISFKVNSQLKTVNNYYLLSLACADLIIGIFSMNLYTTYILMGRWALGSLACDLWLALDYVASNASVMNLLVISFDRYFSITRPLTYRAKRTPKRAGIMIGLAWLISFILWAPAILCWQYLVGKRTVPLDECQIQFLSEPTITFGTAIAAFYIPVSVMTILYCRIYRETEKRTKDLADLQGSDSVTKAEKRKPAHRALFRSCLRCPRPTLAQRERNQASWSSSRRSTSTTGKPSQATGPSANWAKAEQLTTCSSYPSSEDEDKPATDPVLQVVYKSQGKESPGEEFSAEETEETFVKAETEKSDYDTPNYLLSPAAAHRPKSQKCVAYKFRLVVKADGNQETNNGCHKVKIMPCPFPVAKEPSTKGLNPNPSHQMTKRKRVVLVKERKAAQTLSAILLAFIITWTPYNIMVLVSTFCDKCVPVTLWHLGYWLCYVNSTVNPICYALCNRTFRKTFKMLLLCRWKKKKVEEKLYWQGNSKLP
#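 Assay system: CHO-K1 hM5 cells / Incubation: Fluo-8 loading 80 min at 37 °C plus 30 min room temperature / Technique: Fluo-8 calcium dye fluorescence, kinetic read / Repeats: single replicate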
# CHRM4 PAM – positive allosteric modulators of human muscarinic M4 receptor; P08173; AID 624126; activation, % at 3 µM; 360,000 compounds, 0.4% hits; CHO-K1 hM4/Gqi5, Fluo-8 calcium fluorescence, ACh EC20; 0% = ACh EC20, 100% = maximal ACh;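 active = activation above its plate's cutoff, the mean activation of sample wells plus 3 SD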
# M4 antag – antagonists of human muscarinic M4 receptor (CHRM4); CHO-hM4 cells, ACh EC80, Fluo-8 calcium fluorescence; inhibition, % at 3 µM; 360,000 compounds, 0.73% hits;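 active = inhibition above its plate's cutoff, the mean inhibition of sample wells plus 3 SD, cut at about 27% in these data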;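 note: 0% = acetylcholine EC80 with DMSO and 100% = DMSO without agonist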
# CHRM5 agonist – agonists of human muscarinic M5 receptor (CHRM5); P08912; activation, % at 3 µM; AID 624037; 360,000 compounds, 0.19% hits; CHO-K1 hM5 cells, Fluo-8 calcium fluorescence; 0% DMSO wells, 100% maximal acetylcholine response;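 active = activation above the run's mean over test compounds plus 3 SD, cut at about 23% in these data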;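 note: signal is peak over basal fluorescence ratio across the kinetic read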
# CHRM5 antagonist – blocks acetylcholine activation of human M5 receptor; inhibition, % at 3 µM; AID 624040; 360,000 compounds, 0.59% hits; P08912; CHO-hM5 cells, Fluo-8 calcium fluorescence, ACh EC80;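 active = inhibition above a per-plate cutoff, the mean of that plate's test compounds plus 3 SD, cut at about 27% in these data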;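 note: 0% = acetylcholine EC80 with DMSO and 100% = DMSO without agonist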
# The depositor's hits bear a star. In the library only some 1.9% were active in any assay of this set; here they are far more common.
SMILES,CHRM4 agonist,M5 PAM,CHRM4 PAM,M4 antag,CHRM5 agonist,CHRM5 antagonist
CN1CCN(c2ccc(-c3ccnn3C(=O)Nc3cccc(C(F)(F)F)c3)cc2)CC1,11.2,-13.9,-3.0,9.2,5.8,28.0*
Cc1ccc(C2CC(=O)c3cnc(NC(=O)c4ccco4)nc3C2)cc1 (stereo not drawn),2.8,22.1*,15.1*,-14.0,-1.4,-0.3
COc1ccc(OC)c(/C=C/C(=O)OCC(=O)N2CCN(S(=O)(=O)c3ccc(C)cc3C)CC2)c1,0.5,-5.0,-1.6,-21.5,-3.4,-0.1
O=C(NC1CCCN(c2ccc(C(F)(F)F)cn2)C1)c1ccnc(Cl)c1 (stereo not drawn),4.2,3.5,19.8*,5.0,-2.1,-4.0
Nc1nonc1C(=O)NCCNCc1cc(Br)ccc1OCc1ccccc1F,15.7,-12.7,-16.4,31.7*,-0.1,15.8
Nc1nc2ccccc2cc1C(=O)NCc1ccc(-c2ccccc2)cc1,16.7,-17.1,-3.9,18.8,9.7,31.5*
CN1CC(=O)N(CC(=O)Nc2cc(Cl)cc(Cl)c2)C1=O,2.0,0.1,-1.6,8.9,0.6,9.0
Cc1cccc(-n2c(O)cnc2Nc2nc(C)cc(C)n2)c1,16.7,-12.3,-8.3,4.8,0.4,27.1*
CC/C(=N\NC(=O)CCC(=O)NCc1ccccc1)c1ccc(O)cc1,0.4,0.4,3.5,-6.0,-1.5,4.8
CCCCN1C(=O)C(=O)N(CC(=O)Nc2cc(Cl)ccc2OC)C1=O,3.3,7.0,23.8*,-16.9,7.3,-11.2
COc1ccc(CN(CC2CCC(C(=O)O)CC2)C(=S)Nc2cc(C)cc(C)c2)cc1 (stereo not drawn),4.4,-4.9,18.5*,-9.1,5.2,7.2
COc1ccccc1N1C(=O)C2C3C=CC(CC3)C2C1=O (stereo not drawn),0.2,-2.2,-1.4,-12.7,-3.9,5.3
CCCCN(CCCC)c1cn[nH]c(=O)c1Cl,-1.2,-26.3,-13.4,42.6*,-12.8,10.8
CCN(CC)CCNC(=S)Nc1ccc(F)cc1,0.8,-3.1,-0.6,-6.1,-1.5,-5.2
COCCOc1ccc(C(F)(F)F)cc1NC(=O)c1ccccc1,0.1,-5.5,11.7,-1.8,1.2,1.1
CC(=O)c1ccc(N2CCN(CC(O)COC(c3ccccc3)c3ccccc3C)CC2)cc1 (stereo not drawn),12.5,-16.2,-23.2,81.0*,-5.8,31.7*
CS(=O)(=O)N(CC(=O)N1CCCCCC1)c1cccc([N+](=O)[O-])c1,0.6,18.4*,-4.1,-6.1,-1.9,-8.8
CC(C)C[C@H](NC(=O)N1c2ccccc2NC(=O)[C@@H]1C(C)C)C(=O)N1CCC[C@@H]1C(=O)O,2.8,5.0,16.0,-21.4,2.2,-0.8
CCNC(=S)NC1CC2CCC(C1)N2Cc1ccccc1 (stereo not drawn),0.4,-7.5,-6.6,5.5,-5.9,11.3
Cn1cnc(S(=O)(=O)Nc2ccc(Cl)c(C(F)(F)F)c2)c1,1.0,11.1,14.9*,5.9,-5.4,-15.7
CC1=CC(C)(C)NC(=S)N1c1ccccc1C,0.9,-2.3,-5.0,12.3,-0.1,16.3
CN1CCC2(CC1)N=C(c1ccc(F)cc1)C(=S)N2C(=O)c1ccccc1,2.4,-18.8,6.0,-1.2,-8.0,39.8*
O=C(O)c1ccc(NC2CC(=O)N(Cc3ccccc3)C2=O)cc1 (stereo not drawn),0.8,7.2,7.2,0.7,-3.2,4.0
Cc1ccc(-c2c(C(=O)N/N=C/c3ccsc3)nnn2-c2nonc2N)cc1,8.3,0.1,-5.5,-7.5,26.2*,0.1
CC1=NN(C(=O)CSCc2ccccc2)C(O)(c2ccc(Cl)cc2)C1 (stereo not drawn),1.1,4.1,3.8,-3.4,-3.6,3.3
SMILES,CHRM4 agonist,M5 PAM,CHRM4 PAM,M4 antag,CHRM5 agonist,CHRM5 antagonist
CC1CN(S(=O)(=O)c2ccc(CN3C(=O)c4cccnc4C3=O)s2)c2ccccc2O1 (stereo not drawn),-0.4,-2.7,1.2,-4.3,-9.1,10.0
O=S(=O)(c1ccc(F)cc1)N1CCN(Cc2ccccn2)CC1,0.6,9.6,1.1,-10.5,4.1,6.6
COc1ccc(C(=O)Nc2cccnc2)cc1S(=O)(=O)N1CCOCC1,0.6,20.2*,3.9,-3.6,-0.4,11.0
CN(C)S(=O)(=O)c1cccc(C(=O)OCC(=O)c2c(N)n(C)c(=O)n(C)c2=O)c1,4.0,-1.7,2.4,-8.5,-1.4,5.8
Cc1cccc(NC(=O)CCSc2ccccc2)c1C,-0.8,3.5,-5.3,1.4,-3.7,0.2
CC1(C)CC2(CC(c3ccccc3F)c3ccc(O)c(O)c3O2)NC(=S)N1 (stereo not drawn),1.7,2.8,4.4,3.7,-4.6,8.0
O=C(C(Cl)Cl)N1CC2CCC(CC2)C1,-0.2,18.4*,1.6,-3.9,-8.8,-8.8
COc1ccc(NC(=O)CCNC(=O)C2CCN(S(=O)(=O)c3ccc(OC)cc3)CC2)cc1,0.0,-3.6,-6.0,4.4,-2.7,13.3
CC(C)n1c(C(F)(F)F)nc2cc(C(=O)N3CCCCC3)ccc21,1.4,-0.1,-1.7,30.0*,1.4,10.6
O=C(C[C@H]1C/C=C\CC[C@@H](Cc2ccc(F)cc2)C(=O)O[C@H](c2ccccc2)CNC1=O)N[C@H](CO)Cc1ccccc1,8.8,-2.3,-2.5,-8.9,2.4,-4.6
Cn1nc(C(=O)Nc2cccnc2)c2ccccc2c1=O,1.3,-2.6,1.4,-6.0,-0.2,-4.0
c1ccc(CNc2ncnc3c2cnn3Cc2ccccc2)cc1,23.7,-10.0,-6.1,3.2,27.7*,8.3
Cc1ccc2c(c1)[C@H]1[C@H](CO2)[C@H](c2ccccc2)[C@]2(C)C(=O)N(Cc3ccc(F)cc3)CC(=O)N12,12.0,-3.4,-8.0,16.4,24.4*,13.0
COC(=O)c1sc(NC(C)=O)c(C(=O)OC)c1C,3.2,-1.8,20.6*,-6.8,-7.9,-4.6
CCCc1nn(-c2cc(Cl)ccc2OC)c2c1C(=O)CC(C)(C)C2,-2.5,1.2,-2.3,4.0,-5.4,-1.1
COc1ccc(OCc2cc(C(=O)NCc3cccc(C)n3)no2)c(Cl)c1,8.2,-4.2,-4.7,0.1,1.8,12.0
CSc1nnc(N(CCC#N)CCC#N)s1,0.3,39.8*,1.4,-13.2,-3.9,-4.2
Cc1ccc(NS(=O)(=O)c2cc3c4c(cccc4c2)C(=O)NC3=O)cc1C,8.2,0.3,-0.8,13.9,3.5,0.0
COc1ccc2sc(-c3ccc(S(C)(=O)=O)cc3)c(C(=O)NCCc3c[nH]c4ccccc34)c2c1,24.3,-34.9,-11.4,34.3*,2.0,23.3

# Screens as filed in PubChem BioAssay.
